DNMT1 inh – blocks human DNA methyltransferase DNMT1; DNMT1 molecular beacon, Hinp1I cleavage, fluorescence; AID 588458; inhibition (reported as % activation of signal), % at 10 µM; hit rate 0.83% among 360,000; in the data active = inhibition above about 50%
SUMO1-SIM PPI – modulators of human SUMO1-mediated protein-protein interactions; SUMO1 binding to a labelled peptide, TR-FRET, 1 h; P63165; hit rate 0.33% among 360,000; inhibition, % at 20 µM; in the data active = inhibition above about 37%
Target sequence (P63165 whole entry, looked up): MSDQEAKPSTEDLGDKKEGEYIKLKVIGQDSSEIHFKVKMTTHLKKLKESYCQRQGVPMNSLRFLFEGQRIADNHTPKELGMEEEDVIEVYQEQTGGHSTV
Scp1 inh – inhibitors of human Scp-1 phosphatase; Q9GZU7; hit rate 0.88% among 340,000; inhibition, % at 20 µM; AID 493091; Recombinant Scp1, phosphopeptide, malachite green phosphate absorbance;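 active = inhibition above about 50% at 20 µM, limit read from the data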;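 also: plate controls were DMSO wells with enzyme for no effect and wells lacking enzyme for full effect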
Target sequence (Q9GZU7 76-261 limits assumed): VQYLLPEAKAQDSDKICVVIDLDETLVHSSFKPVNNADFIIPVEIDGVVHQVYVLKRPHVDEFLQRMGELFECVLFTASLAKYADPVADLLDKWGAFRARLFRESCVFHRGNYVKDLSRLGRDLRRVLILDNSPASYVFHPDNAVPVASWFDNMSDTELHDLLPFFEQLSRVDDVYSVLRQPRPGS
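Material: truncated SCP-1 phosphatase (76-261aa) / Buffer or medium: 50 mM Tris acetate pH 5.5, 0.005% Tween-20, 10 mM MgCl2 / Compound dosing: one concentration, 20 µM, with 1.0% DMSO / Incubation: 45 min room-temperature reaction, 5 min colour, 30 min stabiliser / Detection: colorimetric free-phosphate detection, absorbance 630 nm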
LMPTP block – LMPTP (human) inhibition; hit rate 0.22% among 360,000; inhibition, % at 20 µM; recombinant LMPTP-A, OMFP fluorogenic substrate, fluorescence intensity;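 active = compounds that cut the enzyme signal by at least half of the control window in the single-dose screen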;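 also: plate controls were DMSO wells with enzyme plus substrate for no effect and substrate without enzyme for full effect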
Target sequence (P24666 whole entry, looked up): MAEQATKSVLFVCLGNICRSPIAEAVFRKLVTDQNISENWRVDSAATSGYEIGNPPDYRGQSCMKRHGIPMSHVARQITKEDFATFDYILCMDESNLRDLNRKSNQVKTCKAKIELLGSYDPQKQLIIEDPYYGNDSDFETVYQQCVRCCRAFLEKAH
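Test system: LMPTP-A phosphatase enzyme. Amount: LMPTP-A at 0.625 nM final in the reaction. Reagent: OMFP substrate, 400 µM final. Times: 50 min at room temperature. Signal: endpoint fluorescence intensity from OMFP dephosphorylation. Read-out basis: % inhibition. Benchmarks: no-enzyme and uninhibited controls.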
STEP block – blocks human striatal-enriched tyrosine phosphatase | recombinant STEP, OMFP fluorogenic substrate, fluorescence | inhibition, % at 20 µM | hit rate 0.25% among 360,000 | AID 588621;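 active = inhibition at 20 µM, scaled per plate between control wells, above about 37%, limit read from the data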;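 also: 0% = DMSO with enzyme and substrate and 100% = substrate only without enzyme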
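material = STEP tyrosine phosphatase | reagent = fluorogenic phosphatase substrate OMFP at 25 µM final | doses = single compound dose of 20 µM, 1% DMSO final | schedule = 20 min reaction, room temperature, in the dark | measured by = fluorescence, 480/540 nm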
Starred values were filed as active, the others as inactive; · = no result shown; + = active, no number. In the library only some 1.7% were active in any assay of this set; here they are far more common.

SMILES | DNMT1 inh | SUMO1-SIM PPI | Scp1 inh | LMPTP block | STEP block
O=C(Nc1ccc(Cl)c(S(=O)(=O)N2CCOCC2)c1)[C@@H]1CCCN1C(=O)c1cccs1 | -1 | 0 | -5 | -1 | -3
CCOC(=O)c1ccccc1NC(=O)C=C(C)C | 6 | -3 | -1 | 1 | 4
Cc1ccccc1Nc1nn2c(=O)c3ccccc3nc2s1 | -5 | 22 | -20 | 1 | 2
CCCOc1ccc(-c2nn(-c3ccccc3)cc2/C=C2\SC(N)=NC2=O)cc1 | 55* | 11 | -5 | 0 | 4
Cc1c(C(=O)O)[nH]c2c1C(=O)CC(c1ccccc1)C2 (configuration not stated) | 5 | -3 | -10 | 0 | -1
O=[N+]([O-])c1ccccc1S(=O)NCc1c(Cl)cccc1Cl (configuration not stated) | -3 | -26 | · | 0 | 2
Nc1ccc2c(Cl)cc(Cl)cc2c1 | -20 | -14 | · | 1 | 0
O=C(c1cccc(C(F)(F)F)c1)C1CCCN(C(=O)c2cc(C3CC3)[nH]n2)C1 (configuration not stated) | -2 | 2 | -3 | 2 | 2
COc1cc(NC(=O)CSc2ncnc3sc4c(c23)CCCC4)c(C(=O)O)cc1OC | 1 | 9 | -4 | -2 | 96*
CN(CC(=O)Nc1cccc(F)c1)C(=O)c1ccc2c(c1)CC(c1ccccc1)OC2=O (configuration not stated) | 2 | 2 | -2 | 0 | -3
CCOC(=O)c1cccc(Nc2nc(-c3cccnc3)nc3ccccc23)c1 | -16 | 2 | -7 | 5 | 0
Nc1nc(SCC(=O)N2N=C3/C(=C/c4ccco4)CCCC3C2c2ccco2)n[nH]1 (configuration not stated) | 17 | -1 | 0 | 1 | 0
CCOC(=O)C1=C(CC)Nc2ccccc2N/C1=N\S(=O)(=O)c1cccc(C(C)=O)c1 | -3 | 7 | -6 | -1 | -5
Cc1ccccc1CN1C(=O)c2ccccc2S1(=O)=O | -2 | 44* | -4 | -1 | 0
Cc1cccc(NC(=O)CNC(=O)Cn2ncc(Cl)c(Cl)c2=O)c1C | 83* | 11 | 93* | 12 | 8
COc1ccc(S(=O)(=O)N2CCC(C(=O)NCc3ccncc3)CC2)cc1OC | 3 | 3 | -4 | 0 | -2
O=C1NC(=O)/C(=C/c2ccc(-c3cccc([N+](=O)[O-])c3)o2)S1 | 6 | 55* | 4 | 28 | 5
Cc1ccc(Cl)cc1NC(=O)CN1C(=O)NC2(CCCCCC2)C1=O | -3 | -3 | -8 | 0 | -1
O=C(CN1C(=O)NC2(CCCCC2)C1=O)NCCc1ccc(Cl)cc1Cl | 1 | 0 | -10 | 0 | 2
CCN(CC)c1ccc2c(-c3ccc(S(=O)(=O)O)cc3S(=O)(=O)[O-])c3ccc(=[N+](CC)CC)cc-3oc2c1 | 14 | 14 | 77* | 15 | 16
CCOC(=O)[C@]12CCCC=C1N(Cc1ccc3c(c1)OCO3)C(=O)[C@H](CC(=O)N1CCOCC1)C2 | · | 2 | · | -1 | ·
COc1ccccc1-c1sc2cc3c(cc2c1C#Cc1cncn1C)OCO3 | -26 | -1 | 15 | 8 | -4
CC1=C([N+](=O)[O-])C(c2ccc3c(c2)OCO3)N(C)C(=O)N1C (configuration not stated) | 1 | -5 | -7 | -1 | 2
CCOc1cccc(=O)c2c(C)n(Cc3ccccc3)c(C)c12 | -3 | -1 | -7 | -2 | 0
O=C(Oc1ccc([N+](=O)[O-])cc1)C1CC(=O)N(c2ccc3c(c2)OCCO3)C1 (configuration not stated) | 23 | -2 | 69* | 4 | -1
SMILES | DNMT1 inh | SUMO1-SIM PPI | Scp1 inh | LMPTP block | STEP block
CCCCCCC(=O)Nc1nc(C)c(-c2csc(Nc3cc(OC)ccc3OC)n2)s1 | -32 | 70* | 8 | 2 | -1
CN(C)/C=C1\C(=O)Nc2ccccc21 | -1 | -8 | -4 | -1 | -4
O=c1oc2c(O)c(O)cc3c(=O)oc4c(O)c(O)cc1c4c23 | 88* | 94* | 96* | 86* | 99*
CC1(C)C2CC[C@]3(C)[C@H](C(=O)C=C4[C@@H]5C[C@@](C)(C(=O)O)CC[C@]5(C)CC[C@]43C)[C@@]2(C)CC[C@@H]1O[C@H]1O[C@H](C(=O)O)[C@@H](O)[C@H](O)[C@H]1O[C@@H]1O[C@H](C(=O)O)[C@@H](O)[C@H](O)[C@H]1O (some centres not stated) | 1 | 41* | · | -2 | -2
CCOc1ccccc1-c1c2cc(O)c(=O)cc-2oc2cc(O)c(O)cc12 | + | -19 | 33 | 66* | -310
Cc1nn(-c2ccc(C(=O)NCC(c3ccco3)N3CCCC3)cc2)c(C)c1Cl (configuration not stated) | 2 | -1 | -9 | 1 | 2
O=C(O)c1ccc(NC2=C/C(=N/S(=O)(=O)c3ccccc3)c3ccccc3C2=O)cc1 | 70* | 62* | -9 | 7 | 3
COc1ccc(-c2csc(NC(=S)NC(=O)c3cccs3)n2)cc1OC | -27 | 44* | -8 | 4 | 2
CC(=O)NCCC(=O)Nc1nc2ccc(Oc3ccccc3)cc2s1 | -7 | 7 | -1 | 1 | 2
CN1CCN(C(=O)c2sc(=S)n(-c3ccccc3)c2N)CC1 | -2 | -11 | 22 | 2 | 96*
N=c1c(C(=O)NCc2ccc3c(c2)OCO3)cc2c(=O)n3ccccc3nc2n1Cc1cccnc1 | 0 | -21 | -3 | 65* | 2
O=C1NC(c2ccc(Cl)cc2Cl)Oc2ccccc21 (configuration not stated) | -5 | -3 | 0 | 0 | -5
COC(=O)C1CC(c2ccccc2)N(c2ccccc2)O1 (configuration not stated) | 1 | 4 | · | -1 | -1
O=C(NCCc1ccc(Cl)cc1)C1=CC=CN2CCS(=O)(=O)N=C12 | -4 | 5 | -4 | -1 | -2
NC1=C(c2ccc([N+](=O)[O-])cc2)C(=O)CO1 | 1 | -23 | -1 | 0 | 1
O=C(CNC(=O)c1ccccc1)N/N=C/c1ccccc1Cl | -5 | 48* | -6 | -1 | -1
COc1ccc2cc1Oc1ccc(cc1)C[C@H]1c3c(cc(OC)c4c3Oc3c(ccc5c3[C@H](C2)N(C)CC5)O4)CCN1C | -36 | -28 | 4 | 68* | 6
CCC1CCCCN1CCCNC(=O)COc1cc(=O)n(C)c2ccccc12 (configuration not stated) | -1 | 44* | -9 | -1 | -3
CCc1nn2c(=O)cc(COc3ccc(/C=C4\C(=N)N5N=C(C)SC5=NC4=O)cc3)nc2s1 | 59* | 24 | 33 | 5 | 2
O=c1c(Br)ccc(Br)cc1Br | 59* | 25 | -10 | 1 | 74*
COc1ccc(OCC(=O)N/N=C/c2cccn2-c2cccc(C(=O)O)c2)cc1 | 53* | 13 | 32 | 1 | -1
CC1CCN(Cc2nc(-c3ccccc3)no2)CC1 | -2 | 50* | -11 | -1 | -4
CCN1/C(=C/c2ccc3cc(C)ccc3[n+]2CC)Sc2cc(C)ccc21 | 9 | -75 | 34 | 50* | 4
O=C1C=CC(=O)c2c(O)c(CO)c(CO)c(O)c21 | 114* | 118* | 85* | 93* | 94*
CCN1C(=O)/C(=C2\SC(=S)N(CCCOC)C2=O)c2ccccc21 | 3 | -1 | -6 | 2 | 1
O=C1C(Cl)=C(N2CCCCC2)C(=O)C(Cl)=C1c1cnc(N2CCCCC2)s1 | 84* | 11 | 6 | 16 | 8
NCCCC(=O)O | 2 | 1 | -6 | -1 | -4

Screening data deposited in PubChem by Sanford-Burnham Center for Chemical Genomics.
